The target of experiment [1] is T1, Glutamate NMDA receptor (Rattus norvegicus) (UniProt P35439+Q00959+Q00960+Q00961+Q62645+Q8VHN2+Q9R1M7). As to the kind of experiment: (§1) Displacement of L[3H]glutamate from GluR in rat brain synaptic membrane. Type of experiment: cell membranes. In short, it runs like this: (§2)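 Competitive radioligand binding to glutamate receptors: displacement of L-[³H]glutamate from rat brain synaptic membranes, with test concentrations up to 100 μM.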

Experiment [2] has as its target T1, Glutamate NMDA receptor (Rattus norvegicus). As to the kind of experiment: Displacement of L[3H]glutamate from GluR in rat brain synaptic membrane up to 100 uM. Type of experiment: cell membranes. In a few lines: as §2
Experiment [3] shares this target. Kind of experiment: Binding affinity to GluR in rat brain synaptic membranes at 100 uM.
Experiment [4] has the same target. Kind of experiment: Protection of rat hippocampal neurons from NMDA excitotoxicity. The class given is functional, tissue-based. The conditions noted are these: Hippocampus. In short, it runs like this: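 Neuronal death was induced in cultured rat hippocampal neurons by exposure to NMDA (100 µM), and neuronal survival was scored with test agent present.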
The next experiment relates to Hippocampal neurone. Kind of experiment: Protection of rat hippocampal neurons from oxygen-glucose deprivation. Type of experiment: functional, tissue-based. To be noted: Hippocampus. In a few lines:
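Cultured rat hippocampal neurons were subjected to oxygen-glucose deprivation injury, and neuronal survival was assessed with test agent present.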

For a further experiment, the target named is Glutamate NMDA receptor. The experiment is described as §1. The class given is cell membranes. In short, it runs like this: as §2

pKi: −log10 of the molar value. Active and inactive are the calls of the source. The rule behind the calls is not given here. Square brackets hold non-standard residues; d marks the D form. Peptide text beside a SMILES is read from it. Thz = O=C(O)[C@@H]1CSCN1

For the molecule `NCC(=O)N1CSC[C@H]1C(=O)N[C@@H](CCC(=O)O)C(=O)O` (H-Gly-[Thz]-Glu-OH), the result in experiment [1] was inactive. As to `CCC[C@@]1(C(=O)N[C@@H](CCC(=O)O)C(=O)O)CCCN1C(=O)CN`, in experiment [2], the outcome was inactive.

As to `NCC(=O)N1CCC[C@@H]1C(=O)N[C@@H](CCC(=O)O)C(=O)O`, the outcome in experiment [3] was inactive. For the same molecule, the result (in experiment [4]; in the experiment with Hippocampal neurone) was Active.

`CC1(C)CC[C@@H](C(=O)N[C@@H](CCC(=O)O)C(=O)O)N1C(=O)CN` showed a negative logarithm of the Ki (pKi) on Glutamate NMDA receptor of 5.42.

As for `CC1(C)CC[C@H](C(=O)N[C@@H](CCC(=O)O)C(=O)O)N1C(=O)CN`, the pKi at Glutamate NMDA receptor is 6.48. Turning to `NCC(=O)N1CCC[C@H]1C(=O)N[C@H](CCC(=O)O)C(=O)O`, the result in experiment [3] was inactive. Besides, the outcome (in experiment [4]; in the experiment on Hippocampal neurone) was Active. `C[C@@]1(C(=O)N[C@@H](CCC(=O)O)C(=O)O)CCCN1C(=O)CN` (stereo in doubt; 1) [TROFINETIDE]: the pKi at Glutamate NMDA receptor was 4.51.

Consider `CC1(C)SC[C@@H](C(=O)N[C@@H](CCC(=O)O)C(=O)O)N1C(=O)CN`, for which the result in experiment [1] was inactive. Regarding `NCC(=O)N1CCC[C@]12CCN([C@@H](CCC(=O)O)C(=O)O)C2=O`, in experiment [2], the outcome was inactive.

A word on the pKi: it is the negative decadic logarithm of the Ki, by convention in mol/L. Read a high pKi as a low Ki.

The values above are taken from ChEMBL document CHEMBL1138075 (Bioorg Med Chem Lett, 2006).
